Measured values: ChEMBL document CHEMBL1671809, “Discovery of phosphoric acid mono-{2-[(E/Z)-4-(3,3-dimethyl-butyrylamino)-3,5-difluoro-benzoylimino]-thiazol-3-ylmethyl} ester (Lu AA47070): a phosphonooxymethylene prodrug of a potent and selective hA(2A) receptor antagonist” (J Med Chem, 2011)
≈ marks a conversion by molar mass, not a printed value.

Key:
[1] = molecular target: Cytochrome P450 3A4 (Homo sapiens, UniProt P08684); assay: Inhibition of recombinant CYP3A4 after 30 mins; format: ADME
Chain of Cytochrome P450 3A4 (P08684 whole entry): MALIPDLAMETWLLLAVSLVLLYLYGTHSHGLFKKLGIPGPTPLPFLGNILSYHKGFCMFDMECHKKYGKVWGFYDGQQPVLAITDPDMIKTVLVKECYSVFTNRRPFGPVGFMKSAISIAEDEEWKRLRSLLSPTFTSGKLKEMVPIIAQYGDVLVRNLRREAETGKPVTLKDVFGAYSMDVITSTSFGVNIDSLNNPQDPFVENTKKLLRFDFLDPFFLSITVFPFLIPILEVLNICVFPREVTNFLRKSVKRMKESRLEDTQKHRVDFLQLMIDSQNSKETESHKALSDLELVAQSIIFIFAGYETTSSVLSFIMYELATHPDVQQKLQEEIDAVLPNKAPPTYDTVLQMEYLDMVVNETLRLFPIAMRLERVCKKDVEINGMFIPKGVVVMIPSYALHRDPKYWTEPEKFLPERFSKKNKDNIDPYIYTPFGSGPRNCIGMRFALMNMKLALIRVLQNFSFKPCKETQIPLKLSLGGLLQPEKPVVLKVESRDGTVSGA
How it was run: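 Recombinant CYP supersomes incubated in phosphate buffer with eight compound concentrations (40-0.02 μM) and fluorogenic substrates. CYP3A4: resorufin benzyl ether 100 μM, 30 min. Fluorescent metabolite read; IC50 relative to uninhibited controls.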

[2] = system: Caco-2; assay: Efflux ratio of permeability from basolateral to apical over apical to basolateral side in human Caco2 cells after 21 to 28 days by LC-MS/MS analysis
[3] = system: Liver microsomes; assay: Intrinsic clearance in human liver microsomes at 1 uM after 60 mins by LC-MS/MS analysis; format: ADME, Microsome; conditions: 1 h
How it was run: (§1)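 Compound at 1 μM with human or rat liver microsomes (0.5 mg protein/mL) plus NADPH at 37 C. Samples at 0, 5, 15, 30 and 60 min, quenched with acetonitrile, analysed by LC-MS/MS.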

[4] = molecular target: T1, Adenosine receptor A2a (Homo sapiens, UniProt P29274); assay: Displacement of [3H]-ZM241385 from human adenosine A2A receptor expressed in high five cells after 30 mins by scintillation counting
T1 sequence (P29274 whole entry): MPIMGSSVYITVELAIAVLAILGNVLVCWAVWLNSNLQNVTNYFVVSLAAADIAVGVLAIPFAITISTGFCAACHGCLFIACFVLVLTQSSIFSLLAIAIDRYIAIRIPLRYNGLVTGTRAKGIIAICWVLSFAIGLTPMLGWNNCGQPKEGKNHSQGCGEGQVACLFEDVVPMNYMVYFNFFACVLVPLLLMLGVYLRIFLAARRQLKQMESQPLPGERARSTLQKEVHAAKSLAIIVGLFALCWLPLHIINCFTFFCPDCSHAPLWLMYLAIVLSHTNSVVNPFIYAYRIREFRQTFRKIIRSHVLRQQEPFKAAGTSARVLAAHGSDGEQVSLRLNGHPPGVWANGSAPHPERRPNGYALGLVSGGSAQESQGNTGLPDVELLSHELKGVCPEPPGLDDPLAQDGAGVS

[5] = molecular target: T2, Cytochrome P450 1A2 (Homo sapiens, UniProt P05177); assay: Inhibition of recombinant CYP1A2 after 28 mins; format: ADME
T2 sequence (P05177 whole entry): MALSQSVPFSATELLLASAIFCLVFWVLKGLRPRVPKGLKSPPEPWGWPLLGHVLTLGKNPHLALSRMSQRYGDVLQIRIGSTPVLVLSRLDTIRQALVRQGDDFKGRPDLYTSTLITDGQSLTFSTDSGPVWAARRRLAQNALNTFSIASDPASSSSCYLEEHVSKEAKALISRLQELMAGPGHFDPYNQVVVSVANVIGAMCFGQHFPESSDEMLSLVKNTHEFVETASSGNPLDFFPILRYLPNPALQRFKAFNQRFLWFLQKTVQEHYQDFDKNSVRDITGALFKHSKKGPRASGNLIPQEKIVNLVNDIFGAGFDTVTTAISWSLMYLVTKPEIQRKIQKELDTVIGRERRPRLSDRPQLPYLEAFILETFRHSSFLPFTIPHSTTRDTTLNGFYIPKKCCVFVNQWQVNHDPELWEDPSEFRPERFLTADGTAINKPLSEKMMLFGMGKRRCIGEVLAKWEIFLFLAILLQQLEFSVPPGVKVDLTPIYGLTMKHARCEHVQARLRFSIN
How it was run: (§2)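 Recombinant CYP supersomes incubated in phosphate buffer with eight compound concentrations (40-0.02 μM) and fluorogenic substrates. CYP1A2: 7-ethoxy-3-cyanocoumarin 10 μM, 28 min. CYP2C19: same substrate 50 μM, 45 min. CYP2D6: AMMC 3 μM, 45 min. CYP3A4: resorufin benzyl ether 100 μM, 30 min. Fluorescent metabolite read; IC50 relative to uninhibited controls.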

[6] = molecular target: Cytochrome P450 2D6 (Homo sapiens, UniProt P10635); assay: Inhibition of recombinant CYP2D6 after 45 mins; format: ADME; how it was run: as §2
Chain of Cytochrome P450 2D6 (P10635 whole entry): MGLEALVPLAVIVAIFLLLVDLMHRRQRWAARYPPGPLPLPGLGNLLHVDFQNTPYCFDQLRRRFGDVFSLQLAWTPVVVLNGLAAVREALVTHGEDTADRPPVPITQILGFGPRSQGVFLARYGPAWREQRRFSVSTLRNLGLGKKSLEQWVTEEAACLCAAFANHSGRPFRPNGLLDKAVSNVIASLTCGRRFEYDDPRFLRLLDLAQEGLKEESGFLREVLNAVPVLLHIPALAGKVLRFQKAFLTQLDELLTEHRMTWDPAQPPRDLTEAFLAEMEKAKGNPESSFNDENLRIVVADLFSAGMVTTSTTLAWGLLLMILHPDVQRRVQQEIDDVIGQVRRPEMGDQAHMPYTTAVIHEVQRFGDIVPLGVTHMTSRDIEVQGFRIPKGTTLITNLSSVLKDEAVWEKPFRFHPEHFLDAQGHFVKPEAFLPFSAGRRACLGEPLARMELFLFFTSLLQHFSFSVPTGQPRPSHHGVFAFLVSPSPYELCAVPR

[7] = system: Liver microsomes; assay: Intrinsic clearance in rat liver microsomes at 1 uM after 60 mins by LC-MS/MS analysis; format: ADME, Microsome; conditions: 1 h; how it was run: as §1
[8] = molecular target: Cytochrome P450 2C19 (Homo sapiens, UniProt P33261); assay: Inhibition of recombinant CYP2C19 after 45 mins; format: ADME; how it was run: as §2
Chain of Cytochrome P450 2C19 (P33261 whole entry): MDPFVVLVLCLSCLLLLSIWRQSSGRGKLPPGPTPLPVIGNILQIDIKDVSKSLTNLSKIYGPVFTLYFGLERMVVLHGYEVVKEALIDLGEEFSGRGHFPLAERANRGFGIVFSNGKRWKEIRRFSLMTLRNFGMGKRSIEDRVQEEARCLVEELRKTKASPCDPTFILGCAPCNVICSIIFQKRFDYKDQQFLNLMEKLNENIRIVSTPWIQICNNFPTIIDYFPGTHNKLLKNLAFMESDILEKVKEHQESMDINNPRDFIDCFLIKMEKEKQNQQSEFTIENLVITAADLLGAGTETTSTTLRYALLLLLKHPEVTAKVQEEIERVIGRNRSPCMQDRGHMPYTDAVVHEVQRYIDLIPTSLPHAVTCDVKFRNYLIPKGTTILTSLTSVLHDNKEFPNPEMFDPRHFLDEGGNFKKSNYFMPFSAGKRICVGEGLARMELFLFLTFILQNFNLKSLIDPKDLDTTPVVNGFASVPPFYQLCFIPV

[9] = molecular target: T3, Adenosine receptor A1 (Homo sapiens) (UniProt P30542); assay: Displacement of [3H]-DPCPX from human adenosine A1 receptor expressed in CHO cells at 10 uM after 30 mins by scintillation counting; format: cell-based
T3 sequence (whole entry): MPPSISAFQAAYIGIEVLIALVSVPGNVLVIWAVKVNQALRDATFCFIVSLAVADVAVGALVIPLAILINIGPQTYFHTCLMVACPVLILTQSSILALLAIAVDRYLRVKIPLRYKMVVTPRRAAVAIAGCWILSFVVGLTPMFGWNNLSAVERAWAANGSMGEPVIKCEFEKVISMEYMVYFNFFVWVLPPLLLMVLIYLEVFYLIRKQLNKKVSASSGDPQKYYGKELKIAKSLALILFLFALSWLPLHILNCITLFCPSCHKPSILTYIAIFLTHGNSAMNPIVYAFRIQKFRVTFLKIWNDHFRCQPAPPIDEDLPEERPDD

[10] = molecular target: Cytochrome P450 2C9 (Homo sapiens, UniProt P11712); assay: Inhibition of recombinant CYP2C9 after 45 mins; format: ADME
Chain of Cytochrome P450 2C9 (P11712 whole entry): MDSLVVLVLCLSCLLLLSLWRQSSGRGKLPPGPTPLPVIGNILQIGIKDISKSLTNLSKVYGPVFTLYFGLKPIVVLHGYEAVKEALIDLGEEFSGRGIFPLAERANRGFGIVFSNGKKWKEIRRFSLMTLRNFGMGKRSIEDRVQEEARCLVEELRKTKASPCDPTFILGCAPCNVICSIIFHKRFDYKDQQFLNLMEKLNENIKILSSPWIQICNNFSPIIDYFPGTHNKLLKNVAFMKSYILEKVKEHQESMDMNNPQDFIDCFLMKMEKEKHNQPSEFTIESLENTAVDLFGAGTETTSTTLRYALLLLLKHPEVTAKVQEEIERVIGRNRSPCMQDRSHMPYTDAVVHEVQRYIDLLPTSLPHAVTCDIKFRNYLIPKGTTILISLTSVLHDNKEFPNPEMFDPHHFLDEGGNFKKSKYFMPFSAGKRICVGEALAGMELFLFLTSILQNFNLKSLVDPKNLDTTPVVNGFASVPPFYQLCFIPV

[11] = system: Mus musculus; assay: Reversal of haloperidol-induced hypolocomotion in po dosed NMRI mouse administered 30 mins before haloperidol challenge measured for 20 mins; format: functional
How it was run: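 Male NMRI mice (n = 8/group) were given compound po in 25% cremophor/saline, then haloperidol 0.63 mg/kg sc 30 min later. After 15 min they went into photocell activity boxes, and locomotion was recorded for 20 min. ED50 by sigmoidal fit with top 100 and bottom 0.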

[12] = Aqueous solubility of the compound at pH 4; format: physicochemical; conditions: water
[13] = system: Rattus norvegicus; assay: Tmax in Sprague-Dawley rat assessed as 4-(3,3-Dimethyl-butyrylamino)-3,5-difluoro-N-thiazol-2-yl-benzamide level at 1.4 mg/kg, po; format: ADME, organism-based; design: dose 1.4 mg/kg, route oral; conditions: in vivo
How it was run: (§3)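 Prodrugs dosed po in aqueous 10% hydroxypropyl β-cyclodextrin (2 mL/kg) to rats; doses expressed as parent-drug equivalents; n = 3. Six tail-vein blood samples (~100 μL) taken between 5 and 420 min. Parent drug in plasma measured by HTLC-MS/MS. Profiles fitted with a one-compartment model; AUC extrapolated to infinity.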

[14] = Chemical stability of the compound assessed as half life; format: physicochemical
How it was run: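 Prodrug was dissolved in water, filtered, and diluted to approximately 0.05 mg/mL in buffers of different pH. Sealed vials were stored at 50 C to accelerate hydrolysis. Samples were diluted 1:1 with acetonitrile and analysed by HPLC for prodrug and hydrolysis products.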

[15] = system: Rattus norvegicus; assay: Oral bioavailability in Sprague-Dawley rat assessed as 4-(3,3-Dimethyl-butyrylamino)-3,5-difluoro-N-thiazol-2-yl-benzamide level at 1.4 mg/kg; format: ADME, organism-based; conditions: in vivo; how it was run: as §3
[16] = system: Rattus norvegicus; assay: Cmax in Sprague-Dawley rat assessed as 4-(3,3-Dimethyl-butyrylamino)-3,5-difluoro-N-thiazol-2-yl-benzamide level at 1.4 mg/kg, po; format: ADME, organism-based; design: dose 1.4 mg/kg, route oral; conditions: in vivo; how it was run: as §3
[17] = molecular target: T1, Adenosine receptor A2a; assay: Displacement of [3H]-ZM241385 from human adenosine A2A receptor expressed in high five cells at 10 uM after 30 mins by scintillation counting
How it was run: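 hA2A membranes from baculovirus-infected High Five cells (harvested 72 h), pretreated with adenosine deaminase 2 U/mL for 30 min at 37 C. Membranes at 10.6 μg protein/well were incubated with 1 nM [3H]-ZM241385 in 50 mM Tris/HCl pH 7.4 for 30 min at 25 C. GF/B filtration, scintillation counting. Nonspecific binding by CGS15943. Percent displacement at 10 μM.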

[18] = molecular target: T3, Adenosine receptor A1 (Homo sapiens); assay: Displacement of [3H]-DPCPX from human adenosine A1 receptor expressed in CHO cells at 2000 nM after 30 mins by scintillation counting
[19] = system: Rattus norvegicus; assay: Cmax in Sprague-Dawley rat assessed as 4-(3,3-Dimethyl-butyrylamino)-3,5-difluoro-N-thiazol-2-yl-benzamide level at 1.5 mg/kg, po; format: ADME, organism-based; design: dose 1.5 mg/kg, route oral; conditions: in vivo; how it was run: as §3
[20] = system: Rattus norvegicus; assay: AUC in Sprague-Dawley rat assessed as 4-(3,3-Dimethyl-butyrylamino)-3,5-difluoro-N-thiazol-2-yl-benzamide level at 15 mg/kg, po; format: ADME, organism-based, Plasma; design: dose 15 mg/kg, route oral; conditions: in vivo; how it was run: as §3
[21] = system: Rattus norvegicus; assay: Oral bioavailability in Sprague-Dawley rat assessed as 4-(3,3-Dimethyl-butyrylamino)-3,5-difluoro-N-thiazol-2-yl-benzamide level at 1.5 mg/kg; format: ADME, organism-based; conditions: in vivo; how it was run: as §3
[22] = system: Rattus norvegicus; assay: Oral bioavailability in Sprague-Dawley rat assessed as 4-(3,3-Dimethyl-butyrylamino)-3,5-difluoro-N-thiazol-2-yl-benzamide level at 15 mg/kg; format: ADME, organism-based; conditions: in vivo; how it was run: as §3
[23] = system: Rattus norvegicus; assay: Tmax in Sprague-Dawley rat assessed as 4-(3,3-Dimethyl-butyrylamino)-3,5-difluoro-N-thiazol-2-yl-benzamide level at 1.5 mg/kg, po; format: ADME, organism-based; design: dose 1.5 mg/kg, route oral; conditions: in vivo; how it was run: as §3
[24] = system: Rattus norvegicus; assay: Tmax in Sprague-Dawley rat assessed as 4-(3,3-Dimethyl-butyrylamino)-3,5-difluoro-N-thiazol-2-yl-benzamide level at 15 mg/kg, po; format: ADME, organism-based; design: dose 15 mg/kg, route oral; conditions: in vivo; how it was run: as §3
[25] = system: Rattus norvegicus; assay: Cmax in Sprague-Dawley rat assessed as 4-(3,3-Dimethyl-butyrylamino)-3,5-difluoro-N-thiazol-2-yl-benzamide level at 15 mg/kg, po; format: ADME, organism-based; design: dose 15 mg/kg, route oral; conditions: in vivo; how it was run: as §3
[26] = Aqueous solubility of the compound at pH 6.9; format: physicochemical; conditions: buffer

Structure (SMILES) | IC50 [1] | Ratio [2] | CL [3] | Ki [4] | IC50 [5] | IC50 [6] | CL [7] | IC50 [8] | inhibition [9] | IC50 [10] | further results
CCCCC(=O)Nc1ccc(C(=O)Nc2nccs2)cc1 | > 40 µM | 0.7 | 2.3 L/min | 0.19 µM | > 40 µM | > 40 µM | 54 mL/min | > 40 µM | 69% | 40 µM | –
CCn1c(=O)c2c(nc(/C=C/c3ccc(OC)c(OC)c3)n2C)n(CC)c1=O [ISTRADEFYLLINE] | – | – | 0.1 L/min | – | > 40 µM | > 40 µM | 11 mL/min | > 40 µM | – | – | ED50 [11]: 0.13 mg/kg
CC[C@H](C)[C@H](N)C(=O)OCn1ccs/c1=N\C(=O)c1cc(F)c(NC(=O)CC(C)(C)C)c(F)c1 | – | – | – | – | – | – | – | – | – | – | solubility [12]: 19.4 mg/mL (≈ 39.1 mM); Tmax [13]: 54 min; half-life [14]: 24 min; F [15]: 31%; Cmax [16]: 381 ng/mL
CC(C)(C)CC(=O)Nc1ccc(C(=O)Nc2nccs2)cc1 | > 40 µM | 0.7 | 0.7 L/min | 0.036 µM | > 40 µM | > 40 µM | 11 mL/min | > 40 µM | 39% | > 40 µM | –
Cc1ccccc1C(=O)Nc1ccc(C(=O)Nc2nccs2)cc1 | 1.4 µM | 0.8 | 0.5 L/min | 0.22 µM | > 40 µM | > 40 µM | 5 mL/min | 23 µM | 47% | > 40 µM | –
CC(C)(C)CNC(=O)c1ccc(NC(=O)c2nccs2)cc1 | – | – | – | – | – | – | – | – | – | – | inhibition [17]: 0%
CC(C)CC(=O)Nc1ccc(C(=O)Nc2nccs2)cc1 | > 40 µM | 0.7 | 1.6 L/min | 0.09 µM | > 40 µM | > 40 µM | 12 mL/min | > 40 µM | 64% | > 40 µM | –
COCCOc1ccc(N2CCN(CCn3ncc4c3nc(N)n3nc(-c5ccco5)nc43)CC2)cc1 [PRELADENANT] | – | 1.1 | – | – | > 40 µM | > 40 µM | – | > 40 µM | – | – | inhibition [18]: 30%; ED50 [11]: 0.4 mg/kg
CCCC(=O)Nc1ccc(C(=O)Nc2nccs2)cc1 | > 40 µM | 0.7 | 0.8 L/min | 0.35 µM | > 40 µM | > 40 µM | 18 mL/min | 36 µM | 54% | > 40 µM | –
CC(C)(C)CC(=O)Nc1ccc(NC(=O)c2nccs2)cc1 | – | – | – | – | – | – | – | – | – | – | inhibition [17]: 18%
CC(C)(C)CC(=O)Nc1c(F)cc(C(=O)/N=c2\sccn2COP(=O)(O)O)cc1F | – | – | – | – | – | – | – | – | – | – | Cmax [19]: 869 ng/mL; AUC [20]: 35000 ng·h/mL; half-life [14]: > 96000 min; F [21]: 55%; F [22]: 66%; Tmax [23]: 30 min; Tmax [24]: 24 min; Cmax [25]: 6413 ng/mL; solubility [26]: 8.6 mg/mL (≈ 18.6 mM)
